According to ChEMBL document CHEMBL4017533, “Molecular Recognition of Agonists and Antagonists by the Nucleotide-Activated G Protein-Coupled P2Y2 Receptor” (J Med Chem, 2017):
Calls of active or inactive are those of the source. The calls are words filed in the database; no cut-off is given here.

Key:
Homo sapiens [1] = organism: Homo sapiens; assay: Selectivity ratio of EC50 for P2Y2 receptor R272A mutant (unknown origin) to EC50 for wild type P2Y2 receptor (unknown origin)
Homo sapiens [2] = organism: Homo sapiens; assay: Selectivity ratio of IC50 for P2Y2 receptor R194H mutant (unknown origin) to IC50 for wild type P2Y2 receptor (unknown origin)
Homo sapiens [3] = organism: Homo sapiens; assay: Selectivity ratio of IC50 for P2Y2 receptor Y288F mutant (unknown origin) to IC50 for wild type P2Y2 receptor (unknown origin)
Summary of the method: (§1)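 Human P2Y2R, wild type or single point mutant, retrovirally transduced into 1321N1 astrocytoma cells and selected with G418. Cells were seeded at 50000/well overnight, loaded with fluo-4 AM for 1 h in HBSS, and preincubated with antagonist for 30 min. UTP was then injected at its EC80 for that cell line. Calcium fluorescence was read at ex 488/em 525 nm. IC50 was fitted by nonlinear regression (n ≥ 3), and the ratio was taken as mutant IC50 over wild-type IC50.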

Homo sapiens [4] = organism: Homo sapiens; assay: Selectivity ratio of IC50 for P2Y2 receptor F261A mutant (unknown origin) to IC50 for wild type P2Y2 receptor (unknown origin)
Homo sapiens [5] = organism: Homo sapiens; assay: Selectivity ratio of IC50 for P2Y2 receptor Y114F mutant (unknown origin) to IC50 for wild type P2Y2 receptor (unknown origin); summary of the method: as §1
Homo sapiens [6] = organism: Homo sapiens; assay: Selectivity ratio of IC50 for P2Y2 receptor Y268F mutant (unknown origin) to IC50 for wild type P2Y2 receptor (unknown origin); summary of the method: as §1
P2Y purinoceptor 2 [7] = target: T1, P2Y purinoceptor 2 (Homo sapiens, UniProt P41231); assay: (§2) Antagonist activity at wild type P2Y2 receptor (unknown origin) expressed in human 1321N1 astrocytoma cells assessed as inhibition of UTP-induced increase in intracellular calcium mobilization preincubated for 30 mins followed by UTP addition measured after 1 hr by Fluo-4 AM dye based fluorescence assay; type: functional, cell-based
Summary of the method: (§3)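 Stably transduced 1321N1 cells expressing wt or mutant human P2Y2R were loaded with fluo-4 AM/Pluronic F-127 in HBSS for 1 h. Test compound was preincubated for 30 min, then UTP was injected at the EC80 determined for each cell line. Calcium fluorescence was read at ex 488/em 525 nm. IC50 was obtained by nonlinear regression, n ≥ 3.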

Homo sapiens [8] = organism: Homo sapiens; assay: Selectivity ratio of EC50 for P2Y2 receptor Y114F mutant (unknown origin) to EC50 for wild type P2Y2 receptor (unknown origin)
Homo sapiens [9] = organism: Homo sapiens; assay: Selectivity ratio of EC50 for P2Y2 receptor S193A mutant (unknown origin) to EC50 for wild type P2Y2 receptor (unknown origin)
P2Y purinoceptor 2 [10] = target: P2Y purinoceptor 2 (Homo sapiens, UniProt P41231, S193A); assay: Agonist activity at P2Y2 receptor S193A mutant (unknown origin) expressed in human 1321N1 astrocytoma cells assessed as increase in intracellular calcium mobilization after 1 hr by Fluo-4 AM dye based fluorescence assay; type: functional, cell-based
Summary of the method: (§4)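 Human 1321N1 astrocytoma cells stably carrying wt or point-mutant human P2Y2R, introduced by retrovirus and selected with G418, plated at 50000 cells/well the day before. Cells loaded with fluo-4 AM plus Pluronic F-127 in HBSS for 1 h, then washed. Agonist added at graded concentrations, fluorescence read at ex 488/em 525 nm. […] Carbachol 100 μM acting on endogenous M3 served as the maximum reference.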

[11] = tested on: P2Y purinoceptor 2 (Homo sapiens), P41231 [Y114F]; assay: Agonist activity at P2Y2 receptor Y114F mutant (unknown origin) expressed in human 1321N1 astrocytoma cells assessed as increase in intracellular calcium mobilization after 1 hr by Fluo-4 AM dye based fluorescence assay; type: functional, cell-based; summary of the method: as §4
Homo sapiens [12] = organism: Homo sapiens; assay: Selectivity ratio of EC50 for P2Y2 receptor R194A mutant (unknown origin) to EC50 for wild type P2Y2 receptor (unknown origin)
P2Y purinoceptor 2 [13] = target: P2Y purinoceptor 2 (Homo sapiens, UniProt P41231, H184A); assay: Agonist activity at P2Y2 receptor H184A mutant (unknown origin) expressed in human 1321N1 astrocytoma cells assessed as increase in intracellular calcium mobilization after 1 hr by Fluo-4 AM dye based fluorescence assay; type: functional, cell-based; summary of the method: as §4
Homo sapiens [14] = organism: Homo sapiens; assay: Agonist activity at P2Y2 receptor R194A mutant (unknown origin) expressed in human 1321N1 astrocytoma cells assessed as increase in intracellular calcium mobilization after 1 hr by Fluo-4 AM dye based fluorescence assay; type: cell-based; summary of the method: as §4
Homo sapiens [15] = organism: Homo sapiens; assay: Selectivity ratio of EC50 for P2Y2 receptor Y288F mutant (unknown origin) to EC50 for wild type P2Y2 receptor (unknown origin)
Homo sapiens [16] = organism: Homo sapiens; assay: Selectivity ratio of EC50 for P2Y2 receptor H184A mutant (unknown origin) to EC50 for wild type P2Y2 receptor (unknown origin)
Homo sapiens [17] = organism: Homo sapiens; assay: Selectivity ratio of EC50 for P2Y2 receptor Y269F mutant (unknown origin) to EC50 for wild type P2Y2 receptor (unknown origin)
[18] = tested on: P2Y purinoceptor 2 (Homo sapiens), P41231 [Y288A]; assay: Agonist activity at P2Y2 receptor Y288A mutant (unknown origin) expressed in human 1321N1 astrocytoma cells assessed as increase in intracellular calcium mobilization after 1 hr by Fluo-4 AM dye based fluorescence assay; type: functional, cell-based; summary of the method: as §4
Homo sapiens [19] = organism: Homo sapiens; assay: Selectivity ratio of EC50 for P2Y2 receptor F111A mutant (unknown origin) to EC50 for wild type P2Y2 receptor (unknown origin)
Homo sapiens [20] = organism: Homo sapiens; assay: Selectivity ratio of EC50 for P2Y2 receptor R194H mutant (unknown origin) to EC50 for wild type P2Y2 receptor (unknown origin)
[21] = tested on: P2Y purinoceptor 2 (Homo sapiens), P41231 [R292A]; assay: Agonist activity at P2Y2 receptor R292A mutant (unknown origin) expressed in human 1321N1 astrocytoma cells assessed as increase in intracellular calcium mobilization after 1 hr by Fluo-4 AM dye based fluorescence assay; type: functional, cell-based; summary of the method: as §4
P2Y purinoceptor 2 [22] = target: T1, P2Y purinoceptor 2; assay: Agonist activity at wild type P2Y2 receptor (unknown origin) expressed in human 1321N1 astrocytoma cells assessed as increase in intracellular calcium mobilization after 1 hr by Fluo-4 AM dye based fluorescence assay; type: functional, cell-based; summary of the method: as §4
P2Y purinoceptor 2 [23] = target: P2Y purinoceptor 2 (Homo sapiens, UniProt P41231, Y288F); assay: (§5) Agonist activity at P2Y2 receptor Y288F mutant (unknown origin) expressed in human 1321N1 astrocytoma cells assessed as increase in intracellular calcium mobilization after 1 hr by Fluo-4 AM dye based fluorescence assay; type: functional, cell-based; summary of the method: as §4
[24] = tested on: P2Y purinoceptor 2 (Homo sapiens), P41231 [R265A]; assay: Agonist activity at P2Y2 receptor R265A mutant (unknown origin) expressed in human 1321N1 astrocytoma cells assessed as increase in intracellular calcium mobilization after 1 hr by Fluo-4 AM dye based fluorescence assay; type: functional, cell-based; summary of the method: as §4
Homo sapiens [25] = organism: Homo sapiens; assay: Selectivity ratio of EC50 for P2Y2 receptor F261A mutant (unknown origin) to EC50 for wild type P2Y2 receptor (unknown origin)
[26] = tested on: P2Y purinoceptor 2 (Homo sapiens), P41231 [F261A]; assay: Agonist activity at P2Y2 receptor F261A mutant (unknown origin) expressed in human 1321N1 astrocytoma cells assessed as increase in intracellular calcium mobilization after 1 hr by Fluo-4 AM dye based fluorescence assay; type: functional, cell-based; summary of the method: as §4
[27] = tested on: P2Y purinoceptor 2 (Homo sapiens), P41231 [R110A]; assay: Agonist activity at P2Y2 receptor R110A mutant (unknown origin) expressed in human 1321N1 astrocytoma cells assessed as increase in intracellular calcium mobilization after 1 hr by Fluo-4 AM dye based fluorescence assay; type: functional, cell-based; summary of the method: as §4
Homo sapiens [28] = organism: Homo sapiens; assay: Selectivity ratio of EC50 for P2Y2 receptor Y268F mutant (unknown origin) to EC50 for wild type P2Y2 receptor (unknown origin)
[29] = tested on: P2Y purinoceptor 2 (Homo sapiens), P41231 [Y288F]; assay: as §5; type: functional, cell-based; summary of the method: as §4
Homo sapiens [30] = organism: Homo sapiens; assay: as §2, with “receptor R194H mutant” for “receptor”; type: cell-based; summary of the method: as §3
[31] = tested on: P2Y purinoceptor 2 (Homo sapiens), P41231 [Y114F]; assay: as §2, with “receptor Y114F mutant” for “receptor”; type: functional, cell-based; summary of the method: as §3
Homo sapiens [32] = organism: Homo sapiens; assay: as §2, with “receptor Y114A mutant” for “receptor”; type: cell-based; summary of the method: as §3

Chain of P2Y purinoceptor 2 (Homo sapiens), P41231 [Y114F] (P41231 whole entry Y114F): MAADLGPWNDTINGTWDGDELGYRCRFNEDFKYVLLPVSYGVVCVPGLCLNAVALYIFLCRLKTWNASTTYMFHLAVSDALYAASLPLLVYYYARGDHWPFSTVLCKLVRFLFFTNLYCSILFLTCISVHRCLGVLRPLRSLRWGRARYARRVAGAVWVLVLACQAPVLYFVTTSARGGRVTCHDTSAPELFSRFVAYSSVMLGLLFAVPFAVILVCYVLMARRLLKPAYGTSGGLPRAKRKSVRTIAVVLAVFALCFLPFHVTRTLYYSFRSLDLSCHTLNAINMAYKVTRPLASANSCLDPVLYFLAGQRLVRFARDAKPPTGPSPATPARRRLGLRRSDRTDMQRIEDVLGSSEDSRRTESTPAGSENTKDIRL
T1 sequence (P41231 whole entry): as the sequence (P41231 whole entry Y114F) above, with F114Y counted along it
Chain of P2Y purinoceptor 2 (Homo sapiens), P41231 [R292A] (P41231 whole entry R292A): as the sequence (P41231 whole entry Y114F) above, with F114Y, R292A counted along it
Chain of P2Y purinoceptor 2 (Homo sapiens), P41231 [Y288A] (P41231 whole entry Y288A): as the sequence (P41231 whole entry Y114F) above, with F114Y, Y288A counted along it
Chain of P2Y purinoceptor 2 (Homo sapiens), P41231 [R110A] (P41231 whole entry R110A): as the sequence (P41231 whole entry Y114F) above, with R110A, F114Y counted along it
Chain of P2Y purinoceptor 2 (Homo sapiens), P41231 [R265A] (P41231 whole entry R265A): as the sequence (P41231 whole entry Y114F) above, with F114Y, R265A counted along it
Chain of P2Y purinoceptor 2 (Homo sapiens), P41231 [F261A] (P41231 whole entry F261A): as the sequence (P41231 whole entry Y114F) above, with F114Y, F261A counted along it
Chain of P2Y purinoceptor 2 (Homo sapiens, UniProt P41231, H184A) (P41231 whole entry H184A): as the sequence (P41231 whole entry Y114F) above, with F114Y, H184A counted along it
Chain of P2Y purinoceptor 2 (Homo sapiens, UniProt P41231, Y288F) (P41231 whole entry Y288F): as the sequence (P41231 whole entry Y114F) above, with F114Y, Y288F counted along it
Chain of P2Y purinoceptor 2 (Homo sapiens), P41231 [Y288F] (P41231 whole entry Y288F): as the sequence (P41231 whole entry Y114F) above, with F114Y, Y288F counted along it
Chain of P2Y purinoceptor 2 (Homo sapiens, UniProt P41231, S193A) (P41231 whole entry S193A): as the sequence (P41231 whole entry Y114F) above, with F114Y, S193A counted along it

In the case of Nc1ncnc2c1ncn2[C@@H]1O[C@H](COP(=O)(O)OP(=O)(O)OP(=O)(O)O)[C@@H](O)[C@H]1O, the Ratio EC50 (Homo sapiens [1]) is reported as 350.
CSc1nc(N)c2ncn([C@@H]3O[C@H](COP(=O)(O)OP(=O)(O)OP(=O)(O)O)[C@@H](O)[C@H]3O)c2n1 gave a Ratio EC50 (Homo sapiens [1]) of 350.
For Cc1ccc2c(c1)C=Cc1cc(C)ccc1C2c1cn(Cc2ccc(C(=O)Nc3nnn[nH]3)o2)c(=O)[nH]c1=S, the Ratio IC50 (Homo sapiens [2]) was less than 3, the Ratio IC50 (Homo sapiens [3]) was less than 3 and the Ratio IC50 (Homo sapiens [4]) was less than 3. For the same compound, the Ratio IC50 (Homo sapiens [5]) was less than 3, the Ratio IC50 (Homo sapiens [6]) was less than 3 and the inhibition (P2Y purinoceptor 2 [7]) was “Active”.
Compound O=c1ccn([C@@H]2O[C@H](COP(=O)(O)OP(=O)(O)OP(=O)(O)O)[C@@H](O)[C@H]2O)c(=O)[nH]1 [URIDINE TRIPHOSPHATE] has a Ratio EC50 (Homo sapiens [8]) of 300, a Ratio EC50 (Homo sapiens [9]) of 10 to 50 and an EC50 (P2Y purinoceptor 2 [10]) of 0.0706 µM. The Activity [11] was “Active”, the Ratio EC50 (Homo sapiens [12]) was 10 to 50 and the EC50 (P2Y purinoceptor 2 [13]) was 0.996 µM. For the same compound, the Activity (Homo sapiens [14]) was “Active”, the Ratio EC50 (Homo sapiens [15]) was 150 and the Ratio EC50 (Homo sapiens [16]) was greater than 100. The Ratio EC50 (Homo sapiens [17]) was 10 to 50, the Activity [18] was “inactive” and the Ratio EC50 (Homo sapiens [19]) was 10 to 50. For the same compound, the Ratio EC50 (Homo sapiens [1]) was 350, the Ratio EC50 (Homo sapiens [20]) was 50 and the Activity [21] was “inactive”. The EC50 (P2Y purinoceptor 2 [22]) was 0.00561 µM, the EC50 (P2Y purinoceptor 2 [23]) was 0.911 µM and the Activity [24] was “inactive”. For the same compound, the Ratio EC50 (Homo sapiens [25]) was 100, the Activity [26] was “Active” and the Activity [27] was “inactive”. For the same compound, the Ratio EC50 (Homo sapiens [28]) was 10 to 50.
Nc1ncnc2c1ncn2[C@@H]1O[C@H](COP(=O)(O)OP(=O)(O)OP(=O)(O)OP(=O)(O)OC[C@@H]2O[C@H](n3cnc4c(N)ncnc43)[C@@H](O)[C@H]2O)[C@@H](O)[C@H]1O was tested, and the Activity [11] was “inactive”, the Activity (Homo sapiens [14]) was “inactive” and the Activity [18] was “inactive”. The Ratio EC50 (Homo sapiens [1]) was greater than 4000, the Ratio EC50 (Homo sapiens [20]) was 25 and the Activity [21] was “inactive”. The Activity [29] was “inactive”, the Activity [24] was “inactive” and the Activity [26] was “inactive”. The Activity [27] was “inactive”.
In the case of Cc1cccc(Nc2ccc(Nc3cc(S(=O)(=O)O)c(N)c4c3C(=O)c3ccccc3C4=O)cc2C(=O)O)c1C, the inhibition (Homo sapiens [30]) is reported as “Active”, the inhibition [31] is reported as “Active” and the inhibition (P2Y purinoceptor 2 [7]) is reported as “Active”.
In the case of Nc1c(S(=O)(=O)O)cc(Nc2ccc(Nc3ccccc3Cl)c(C(=O)O)c2)c2c1C(=O)c1ccccc1C2=O, the inhibition (P2Y purinoceptor 2 [7]) is reported as “Active”.
With Nc1c(S(=O)(=O)O)cc(Nc2ccccc2)c2c1C(=O)c1ccccc1C2=O the inhibition (Homo sapiens [30]) was “Active”, the inhibition [31] was “Active” and the inhibition (Homo sapiens [32]) was “Active”. For the same compound, the inhibition (P2Y purinoceptor 2 [7]) was “Active”.
